In brackets after ≈: the same amount, converted by molar mass.
Assays:
E. coli ATCC 25,922 [1] = assay: Inhibition of biofilm formation; type: cell-based, Escherichia coli; settings: ¼ MIC
Method in brief: (§1)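 Medium was discarded, wells washed with PBS, and biofilm stained with 1 % crystal violet for 15 min at room temperature. After two PBS washes, stain was eluted in 70 % ethanol and read at 595 nm. SBF = (OD595 − OD595 […])/OD600: weak ≤0.5, moderate 0.5–1, strong >1. Triplicate; Kruskal-Wallis with Dunn's test.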

[2] = tested on: Galleria mellonella larvae; assay: In vivo toxicity in Galleria mellonella larvae; settings: G. mellonella larvae, 50 µg/larvae (10 μl of 5 mg/ml), 30 °C, N=10 per group
Method in brief: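 Sixth-instar Galleria mellonella larvae (200–300 mg) were held in sawdust at 4 °C until use. Groups of ten were injected with 10 μl of test compound, colistin or 0.9 % NaCl saline control into the second rear proleg, then kept at 30 °C.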

E. coli ESBL 1057.1 [3] = assay: Minimum bactericidal concentration; type: cell-based, Escherichia coli; settings: lowest concentration reducing at least 99.9 % of growth, plated on LB, 37 °C, 24 h, triplicate
P. aeruginosa ST175–1 = assay: Inhibition of biofilm formation; type: cell-based, Pseudomonas aeruginosa; settings: ¼ MIC
Method in brief: as §1

E. coli ATCC 25,922 [4] = assay: MIC, broth microdilution; type: cell-based, Escherichia coli; settings: MHB II, 10^6 CFU/ml, 37 °C, 24 h, triplicate
Method in brief: (§2)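 Broth microdilution per CLSI. Strains were freshly plated on LB agar from glycerol stocks; the colistin-resistant lpxD mutant was plated on LB with 10 µg/ml colistin. Inoculum was 10^6 CFU/ml in Mueller Hinton broth II with two-fold dilutions of test compound from 100 to 0.10 µg/ml, incubated at 37 °C for 24 h. MIC was the lowest concentration with no growth.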

P. aeruginosa (ST175–1) [5] = assay: MIC, broth microdilution; type: cell-based, Pseudomonas aeruginosa; settings: MHB II, 10^6 CFU/ml, 37 °C, 24 h, triplicate
Method in brief: as §2

E. coli ESBL 1057.1 [6] = assay: MIC, broth microdilution; type: cell-based, Escherichia coli; settings: MHB II, 10^6 CFU/ml, 37 °C, 24 h, triplicate
Method in brief: as §2

K. pneumoniae CG258 [7] = assay: Time-kill assay; type: cell-based, Klebsiella pneumoniae; settings: peptide at 2× MIC
Method in brief: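 Broth without compound was the growth control. Samples taken at 0, 3, 6 and 24 h were diluted and plated on MH II agar for CFU counts. Each curve was run at least in duplicate.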

A. baumannii ATCC 19,606 [8] = assay: MIC, broth microdilution; type: cell-based, Acinetobacter baumannii; settings: MHB II, 10^6 CFU/ml, 37 °C, 24 h, triplicate
Method in brief: as §2

E. coli ATCC 25,922 [9] = assay: Minimum bactericidal concentration; type: cell-based, Escherichia coli; settings: lowest concentration reducing at least 99.9 % of growth, plated on LB, 37 °C, 24 h, triplicate
[10] = tested on: 11 bacterial strains (S. aureus, P. aeruginosa, A. baumannii, K. pneumoniae, E. coli); assay: Antimicrobial activity screening, summary over groups of strains; type: cell-based; settings: 50 µg/ml screen; all strains, Gram-negative and Gram-positive
A. baumannii ATCC 19,606 [11] = assay: Minimum bactericidal concentration; type: cell-based, Acinetobacter baumannii; settings: lowest concentration reducing at least 99.9 % of growth, plated on LB, 37 °C, 24 h, triplicate
A. baumannii Ab-1 [12] = assay: Minimum bactericidal concentration; type: cell-based, Acinetobacter baumannii; settings: lowest concentration reducing at least 99.9 % of growth, plated on LB, 37 °C, 24 h, triplicate
[13] = tested on: P. aeruginosa ATCC 27,853; assay: MIC, broth microdilution; type: cell-based, Pseudomonas aeruginosa; settings: MHB II, 10^6 CFU/ml, 37 °C, 24 h, triplicate
Method in brief: as §2

K. pneumoniae CG258 [14] = assay: Minimum bactericidal concentration; type: cell-based, Klebsiella pneumoniae; settings: lowest concentration reducing at least 99.9 % of growth, plated on LB, 37 °C, 24 h, triplicate
[15] = tested on: K. pneumoniae ATCC 43,816; assay: MIC, broth microdilution; type: cell-based, Klebsiella pneumoniae; settings: MHB II, 10^6 CFU/ml, 37 °C, 24 h, triplicate
Method in brief: as §2

[16] = tested on: K. pneumoniae ATCC 43,816; assay: Minimum bactericidal concentration; type: cell-based, Klebsiella pneumoniae; settings: lowest concentration reducing at least 99.9 % of growth, plated on LB, 37 °C, 24 h, triplicate
A. baumannii Ab-1 [17] = assay: Inhibition of biofilm formation; type: cell-based, Acinetobacter baumannii; settings: ¼ MIC
Method in brief: as §1

S. aureus ATCC 29,213 [18] = assay: Minimum bactericidal concentration; type: cell-based, Staphylococcus aureus; settings: lowest concentration reducing at least 99.9 % of growth, plated on LB, 37 °C, 24 h, triplicate
S. aureus ATCC 29,213 [19] = assay: MIC, broth microdilution; type: cell-based, Staphylococcus aureus; settings: MHB II, 10^6 CFU/ml, 37 °C, 24 h, triplicate
Method in brief: as §2

A. baumannii Ab-1 [20] = assay: MIC, broth microdilution; type: cell-based, Acinetobacter baumannii; settings: MHB II, 10^6 CFU/ml, 37 °C, 24 h, triplicate
Method in brief: as §2

A. baumannii ATCC 19,606 [21] = assay: Inhibition of biofilm formation; type: cell-based, Acinetobacter baumannii; settings: ¼ MIC
Method in brief: as §1

[22] = tested on: K. pneumoniae ATCC 43,816; assay: Inhibition of biofilm formation; type: cell-based, Klebsiella pneumoniae; settings: ¼ MIC
Method in brief: as §1

11 bacterial strains = assay: MBC, summary over all strains; type: cell-based; settings: highest value over all strains, converted to molar
Method in brief: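 The no-peptide growth well, serially diluted and plated, served as reference. Percent growth was calculated from CFU counts; MBC was the lowest concentration giving ≥99.9 % reduction (CLSI). Triplicate.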

A. baumannii IB010 [23] = assay: MIC, broth microdilution; type: cell-based, Acinetobacter baumannii; settings: MHB II, 10^6 CFU/ml, 37 °C, 24 h, triplicate
Method in brief: as §2

A. baumannii IB010 [24] = assay: Minimum bactericidal concentration; type: cell-based, Acinetobacter baumannii; settings: lowest concentration reducing at least 99.9 % of growth, plated on LB, 37 °C, 24 h, triplicate
Stability in human serum = type: in vitro ADME; settings: 25 % (v/v)
Method in brief: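 Test compound was added to RPMI with human serum pre-equilibrated at 37 °C, giving 333.33 µM final compound and 25 % (v/v) final serum. Mixtures were stirred at 37 °C for 10, 30, 45 or 60 min. Proteins were precipitated with 96 % ethanol, cooled at 4 °C for 15 min and spun at 14,000 g. Supernatants were run on C18 RP-HPLC (TFA/CH3CN gradient, 220 nm); degradation was taken from loss of native peak area. Duplicate.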

[25] = tested on: P. aeruginosa ATCC 27,853; assay: Minimum bactericidal concentration; type: cell-based, Pseudomonas aeruginosa; settings: lowest concentration reducing at least 99.9 % of growth, plated on LB, 37 °C, 24 h, triplicate
K. pneumoniae CG258 [26] = assay: MIC, broth microdilution; type: cell-based, Klebsiella pneumoniae; settings: MHB II, 10^6 CFU/ml, 37 °C, 24 h, triplicate
Method in brief: as §2

P. aeruginosa (ST175–1) [27] = assay: Minimum bactericidal concentration; type: cell-based, Pseudomonas aeruginosa; settings: lowest concentration reducing at least 99.9 % of growth, plated on LB, 37 °C, 24 h, triplicate
S. aureus MRSA USA 300 [28] = assay: Minimum bactericidal concentration; type: cell-based, Staphylococcus aureus; settings: lowest concentration reducing at least 99.9 % of growth, plated on LB, 37 °C, 24 h, triplicate
S. aureus MRSA USA 300 [29] = assay: MIC, broth microdilution; type: cell-based, Staphylococcus aureus; settings: MHB II, 10^6 CFU/ml, 37 °C, 24 h, triplicate
Method in brief: as §2

K. pneumoniae CG258 [30] = assay: Inhibition of biofilm formation; type: cell-based, Klebsiella pneumoniae; settings: ¼ MIC
Method in brief: as §1

SMILES | survival after 24h [2] [%] | MBC (E. coli ESBL 1057.1 [3]) [µg/mL] | SBF index compared to BP607 (P. aeruginosa ST175–1) | MIC (E. coli ATCC 25,922 [4]) [µg/mL] | MIC (P. aeruginosa (ST175–1) [5]) [µg/mL] | MIC (E. coli ESBL 1057.1 [6]) [µg/mL] | bactericidal activity in time-kill assay (K. pneumoniae CG258 [7]; 24 h) | MIC (A. baumannii ATCC 19,606 [8]) [µg/mL] | MBC (E. coli ATCC 25,922 [9]) [µg/mL] | growth inhibition of all the strains [10] | MBC (A. baumannii ATCC 19,606 [11]) [µg/mL] | MBC (A. baumannii Ab-1 [12]) [µg/mL] | MIC [13] [µg/mL] | MBC (K. pneumoniae CG258 [14]) [µg/mL] | MIC [15] [µg/mL] | MBC [16] [µg/mL] | SBF index compared to BP607 (A. baumannii Ab-1 [17]) | MBC (S. aureus ATCC 29,213 [18]) [µg/mL] | MIC (S. aureus ATCC 29,213 [19]) [µg/mL] | MIC (A. baumannii Ab-1 [20]) [µg/mL] | also measured
CC[C@H](C)[C@H](NC(=O)[C@H](CCCCN)NC(=O)[C@H](CCCCN)NC(=O)[C@H](Cc1ccccc1)NC(=O)[C@H](CC(C)C)NC(=O)[C@H](CCCCN)NC(=O)[C@@H](N)CCCCN)C(=O)N[C@@H](CC(C)C)C(=O)N[C@@H](CCCCN)C(=O)N[C@@H](Cc1ccccc1)C(=O)N[C@@H](CC(C)C)C(N)=O [BP76] | 100 | 12.5 (≈ 8.9 µM) | reduced SBF indices compared to BP607 | 6.25 (≈ 4.45 µM) | 50 (≈ 35.6 µM) | 12.5 (≈ 8.9 µM) | not at 24 h | 6.25 (≈ 4.45 µM) | 6.25 (≈ 4.45 µM) | ≈ 90% | 6.25 (≈ 4.45 µM) | 12.5 (≈ 8.9 µM) | 50 (≈ 35.6 µM) | 6.25 (≈ 4.45 µM) | 12.5 (≈ 8.9 µM) | 12.5 (≈ 8.9 µM) | reduced SBF indices compared to BP607 | 25 (≈ 17.8 µM) | 25 (≈ 17.8 µM) | 12.5 (≈ 8.9 µM) | production of biofilm (E. coli ATCC 25,922 [1]): reduced production of biofilm; bactericidal activity in time-kill assay (K. pneumoniae CG258 [7]; 6 h): able to reduce growth to bactericidal level; SBF index compared to BP607 (A. baumannii ATCC 19,606 [21]): reduced SBF indices compared to BP607; SBF index compared to BP607 [22]: reduced SBF indices compared to BP607; highest MBC observed (11 bacterial strains): 40 µM; MIC (A. baumannii IB010 [23]): 25 µg/mL (≈ 17.8 µM); MBC (A. baumannii IB010 [24]): 25 µg/mL (≈ 17.8 µM); remaining at 1 h, 333.33 µM (Stability in human serum): 15%; MBC [25]: 50 µg/mL (≈ 35.6 µM); MIC (K. pneumoniae CG258 [26]): 6.25 µg/mL (≈ 4.45 µM); MBC (P. aeruginosa (ST175–1) [27]): 50 µg/mL (≈ 35.6 µM); MBC (S. aureus MRSA USA 300 [28]): 50 µg/mL (≈ 35.6 µM); MIC (S. aureus MRSA USA 300 [29]): 50 µg/mL (≈ 35.6 µM)
CC[C@H](C)[C@H](NC(=O)[C@H](CCCCN)NC(=O)[C@H](CCCCN)NC(=O)[C@H](Cc1ccccc1)NC(=O)[C@H](CC(C)C)NC(=O)[C@@H](CCCCN)NC(=O)[C@@H](N)CCCCN)C(=O)N[C@@H](CC(C)C)C(=O)N[C@@H](CCCCN)C(=O)N[C@@H](Cc1ccc(O)cc1)C(=O)N[C@@H](CC(C)C)C(N)=O [BP145] | 70 | 12.5 (≈ 8.8 µM) | reduced SBF indices compared to BP607 | 6.25 (≈ 4.4 µM) | 50 (≈ 35.2 µM) | 12.5 (≈ 8.8 µM) | bactericidal | 6.25 (≈ 4.4 µM) | 6.25 (≈ 4.4 µM) | ≈ 90% | 12.5 (≈ 8.8 µM) | 12.5 (≈ 8.8 µM) | 50 (≈ 35.2 µM) | 12.5 (≈ 8.8 µM) | 25 (≈ 17.6 µM) | 25 (≈ 17.6 µM) | reduced SBF indices compared to BP607 | 50 (≈ 35.2 µM) | 50 (≈ 35.2 µM) | 12.5 (≈ 8.8 µM) | biofilm formation (K. pneumoniae CG258 [30]): inhibited biofilm formation; SBF index compared to BP607 (A. baumannii ATCC 19,606 [21]): reduced SBF indices compared to BP607; SBF index compared to BP607 [22]: reduced SBF indices compared to BP607; highest MBC observed (11 bacterial strains): 35 µM; MIC (A. baumannii IB010 [23]): 25 µg/mL (≈ 17.6 µM); MBC (A. baumannii IB010 [24]): 25 µg/mL (≈ 17.6 µM); remaining at 1 h, 333.33 µM (Stability in human serum): 35%; MBC [25]: 50 µg/mL (≈ 35.2 µM); MIC (K. pneumoniae CG258 [26]): 12.5 µg/mL (≈ 8.8 µM); MBC (P. aeruginosa (ST175–1) [27]): 50 µg/mL (≈ 35.2 µM); MBC (S. aureus MRSA USA 300 [28]): 50 µg/mL (≈ 35.2 µM); MIC (S. aureus MRSA USA 300 [29]): 50 µg/mL (≈ 35.2 µM)

From article PMC11904594 (Current Research in Microbial Sciences, 2025)
